# SR-BI DiI-HDL act: activators of SR-BI mediated DiI-HDL uptake, primary screen, ldlA[mSR-BI] CHO cells, DiI fluorescence. 3 h; 100 = double the neutral-control signal. 320,000 compounds, 0.096% hits. activation, % at 12.5 µM;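 active = mean replicate activation of at least 60% and every replicate at or above 60%; inconclusive = mean or all-replicate condition met, but not both; inactive = mean below 60% and not all replicates reaching 60%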;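 note: 0% = median plate neutral-control signal and 100% = twice that signal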
#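 Test system: SR-BI-overexpressing, LDLR-lacking CHO cells; Also added: labelled HDL, 10 µg/mL; Measured by: bottom-read cell fluorescence after medium removal, ex 550/em 595 nm; Timing: 3 h uptake period with compound, 37 °C; Buffer or medium: F12, 0.5% BSA, 25 mM HEPES; Doses: single compound concentration, delivered by pin transfer.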
# N-glyco inh: increase of ERlucT glycosylation luciferase signal, primary screen, N-linked glycosylation inhibitor project, D54 ERlucT cells, luminescence, set 2. D54 ERlucT glycosylation luciferase reporter, 24 h; percent of 100 nM tunicamycin response. reporter increase, % at 12.5 µM. 360,000 compounds, 0.23% hits. AID 588692, 2011;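 active = mean luciferase reporter signal, scaled so untreated is 0 and the glycosylation-blocking control 100, at or above a set limit in every replicate; inconclusive = mean reaches the limit but not every replicate does; inactive = mean below the limit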;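 note: luciferase carries N-glycosylation sites so blocking glycosylation raises the light; 0% = median of neutral control wells and 100% = median of 100 nM tunicamycin wells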
# SR-BI DiI inh: inhibitors of SR-BI mediated HDL lipid uptake, primary screen, ldlA[mSR-BI] cells, fluorescence, single point; Scavenger receptor class B member 1 (Mus musculus), Q61009; ldlA[mSR-BI] CHO cells, DiI-HDL uptake fluorescence, 3 h; 320,000 compounds, 0.96% hits; inhibition, % at 12.5 µM;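 active = mean replicate inhibition of at least 70% and a set share of replicates each scoring 70 or more; inconclusive = meets just one of the two criteria; inactive = fails both criteria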;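 note: 0% = median of neutral control wells and 100% = median of positive control wells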
# Rtt109 HAT inh: inhibitors of C. albicans Rtt109/Vps75 HAT, primary screen, biochemical, ThioGlo CoA-SH fluorescence, plate reader | purified Rtt109/Vps75, 4 h | Histone acetyltransferase RTT109 (Candida albicans (strain SC5314 / ATCC MYA-2876)), … | 330,000 compounds, 0.16% hits | AID 540336, 2011 | inhibition, % at 34.9 µM;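 active = inhibition of at least 50% in every replicate; inconclusive = best replicate reaches 50% inhibition but some replicates fall short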
# Target sequence (Q5AAJ8 whole entry, looked up): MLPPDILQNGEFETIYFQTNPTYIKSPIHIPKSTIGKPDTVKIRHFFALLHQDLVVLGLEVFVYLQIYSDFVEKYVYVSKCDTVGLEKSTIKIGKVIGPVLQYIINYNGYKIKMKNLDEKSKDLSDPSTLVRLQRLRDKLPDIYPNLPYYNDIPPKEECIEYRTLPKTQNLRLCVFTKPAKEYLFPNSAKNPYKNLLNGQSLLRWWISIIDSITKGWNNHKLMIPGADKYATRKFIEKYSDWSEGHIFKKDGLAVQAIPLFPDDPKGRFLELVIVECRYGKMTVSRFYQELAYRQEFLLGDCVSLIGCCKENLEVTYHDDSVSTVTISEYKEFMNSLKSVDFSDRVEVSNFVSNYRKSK
# Env fusion inh: inhibitors of HIV-1 Env-driven cell-cell fusion, primary screen, HeLa-JRFL effector, CEM21 target cells, luciferase. inhibition, % at 12.3 µM. 360,000 compounds, 1.1% hits;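 active = mean replicate inhibition score of at least 50 and every replicate individually at or above 50; inconclusive = only one of the two criteria met; inactive = mean below 50 and not all replicates reaching 50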;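 note: 0% = plate neutral controls and 100% = maraviroc near 300 nM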
# PglD inh: C. jejuni PglD acetyltransferase inhibitors, primary screen, biochemical, DTNB colorimetric, single point; UDP-N-acetylbacillosamine N-acetyltransferase PglD (Campylobacter jejuni); AID 602405, 2012; inhibition, % at 12.5 µM; purified PglD enzyme, DTNB colorimetric CoA detection; 360,000 compounds, 0.098% hits; in the data active = inhibition above about 16%, passing the limit was not always enough; inconclusive = no clear call, values can overlap the other calls
# * hit, by the source's call; i = inactive; u = inconclusive; x = not tested or not shown; [ ] = another dose, or the depositor's remark. Most compounds without a hit are left out; they make up all but 1.9% or so of the library.
SMILES,SR-BI DiI-HDL act,N-glyco inh,SR-BI DiI inh,Rtt109 HAT inh,Env fusion inh,PglD inh
COc1ccc(CN(C)C[C@H]2Oc3c(NC(=O)NC(C)C)cccc3C(=O)N([C@@H](C)CO)C[C@@H]2C)cc1,x,x,x,x,x,14
COc1ccc(N2CCC(CNC(=O)Nc3ccc(C)c(C)c3)C2)cc1 (stereo not given),-25,1,25,-15,21,3
CC(=O)Oc1ccc(C(=O)Nc2cccc(C(=O)c3ccc(C)c(C)c3)c2)cc1,-84,-1,84*,25,1,-1
C[C@H](CO)N1C[C@H](C)[C@H](CN(C)Cc2ccncc2)Oc2cc(Br)ccc2S1(=O)=O,x,x,x,x,34[16.7 µM],-4
Cc1ccc(S(=O)(=O)N(C)C[C@@H]2OCCCC[C@@H](C)Oc3ccc(NC(=O)Nc4ccc(F)cc4)cc3C(=O)N([C@@H](C)CO)C[C@@H]2C)cc1,x,x,x,x,0[16.7 µM],-12
CCCC(=O)Nc1ccc2c(c1)C(=O)N(C)[C@@H]1CC[C@@H](CC(=O)NCC(F)(F)F)O[C@H]1CO2,x,x,x,x,3[16.7 µM],1
O=C(c1ccccc1)c1ccc(OCC(O)CN2CCCCC2)cc1 (stereo not given),20,-4,-20,-15,-7,-1
CCC(C)N(C(=O)c1csnn1)C(C(=O)NC1CCCC1)c1ccc(F)cc1 (stereo not given),x,0,x,-1,26,-7
CCS(=O)(=O)N[C@H]1CC[C@@H](CC(=O)NCc2ccc(Cl)cc2)O[C@@H]1CO,x,x,x,x,70*[16.7 µM],4
CCN(c1ccccc1)S(=O)(=O)c1ccc(C(=O)Nc2c(C)n(C)n(-c3ccccc3)c2=O)cc1,2,4,-2,15,57*,-8
COc1ccc(C(O)(CCC(C)C)C(CN2CCOCC2)c2ccccc2)cc1 (stereo not given),-13,-9,13,-2,73*,2
Cc1cc(NC(=O)c2cccnc2Cl)ccc1NC(=O)c1cc2ccccc2o1,-77,0,77*,-6,11,-1
COc1ccc(C2NC(=O)C(C#N)=C(S)N2c2cccc(C)c2)cc1OC (stereo not given),x,0,x,74*,-4,3
Cc1cc(=O)oc2c1ccc1oc(/C(=N/O)c3ccccc3)c(C)c12,516*,-7,i,1,-62,x
Cc1ccc(C(=O)c2oc3ccccc3c2NC(=O)c2cc(-c3ccccc3O)n[nH]2)cc1,-53,-8,53,-1,-24,x
Cc1ccc(NC(=O)c2cnc(N3CCN(c4ccccn4)CC3)c3ccccc23)c(Br)c1,-78,-4,78*,-1,45,x
COc1ccccc1C(=O)Nc1nc2ccccc2s1,-7,-23,7,-7,79*,0
CC(C)NC(=O)Nc1ccc2c(c1)C(=O)N(C)[C@H]1CC[C@H](CC(=O)Nc3ccccc3Cl)O[C@@H]1CO2,x,x,x,x,-7[16.7 µM],-1
CCS(=O)(=O)N1Cc2ccccc2CC1C(=O)Nc1ccc(F)cc1 (stereo not given),x,-2,x,-1,-5,x
COc1cc2cnc(-c3ccccc3)c(-c3ccc(C(F)(F)F)cc3)c2cc1OC,-13,0,13,-3,84*,1
O=C(/C=C\c1ccc2c(c1)OCO2)Nc1c2c(nn1-c1ccc(Cl)cc1)CSC2,-75,-5,75*,-5,0,10
COCCNC(=S)N1CCc2cc(OC)c(OC)cc2C1COc1ccc(F)cc1 (stereo not given),-62,-3,62,14,-1,0
CCOC(=O)c1sc(NC(=O)c2cccc(S(=O)(=O)N3CCc4ccccc43)c2)c(C#N)c1C,-76,-5,76*,0,31,8
COc1ccc(COC[C@@]23Oc4ccccc4[C@@H](NC(=O)N2C)[C@H]3CO)cc1,x,x,x,x,-25[16.7 µM],2
CN(C)C(=O)C[C@H]1C[C@@H]2c3cc(NC(=O)Nc4ccc(C(F)(F)F)cc4)ccc3O[C@@H]2[C@@H](CO)O1,x,x,x,x,x,2
SMILES,SR-BI DiI-HDL act,N-glyco inh,SR-BI DiI inh,Rtt109 HAT inh,Env fusion inh,PglD inh
CN(C)CC(=O)N1[C@@H]2c3ccc(-c4ccccc4)c(=O)n3C[C@H]1[C@H](CO)[C@H]2C(=O)N1CCOCC1,x,x,x,x,x,1
C[C@@H]1CN([C@@H](C)CO)C(=O)c2cc(NC(=O)Nc3ccc4c(c3)OCO4)ccc2O[C@@H](C)CCCCO[C@@H]1CN(C)Cc1ccc2c(c1)OCO2,x,x,x,x,-75[16.7 µM],3
CC(C)C[C@H](NC(=O)c1nc[nH]c1C(=O)N[C@@H](CC(C)C)C(=O)OCc1ccccc1)C(=O)OCc1ccccc1,-5,-1,5,7,71*,1
Cc1ccc(C(=O)Nc2nc3ccc(S(C)(=O)=O)cc3s2)o1,95*,-5,-95,-9,-83,-1
N#C[C@@H]1[C@H](c2ccc(-c3ccccc3F)cc2)[C@@H](CO)N1C(=O)c1ccccn1,x,x,x,x,57*[16.7 µM],0
COc1ccc(/C=c2\s/c(=C/C(=O)c3ccc(C)cc3)[nH]c2=O)cc1OC,-74,1,74*,1,9,x
O=C(COc1ccc(Cl)cc1Cl)N/N=C/c1cccnc1,3,-1,-3,-7,-3,3
O=C(NC1CCCCC1)C(c1ccc(Cl)cc1)N(C(=O)c1cnccn1)c1ccc2c(c1)OCO2 (stereo not given),8,3,-8,-14,83*,x
c1ccc(CN2CCN(c3ncnc4c3[nH]c3ccccc34)CC2)cc1,-21,-5,21,2,x,-3
C[C@H](CO)N1C[C@H](C)[C@H](CN(C)Cc2ccccc2)OCCCC[C@H](C)Oc2ccc(NC(=O)NC3CCCCC3)cc2C1=O,x,x,x,x,-22[16.7 µM],-30
O=[N+]([O-])c1ccc(-c2nc(Nc3cccc(O)c3)c3ccccc3n2)cc1,-72,8,72*,-10,3,-5
C[C@@H]1CCCCO[C@H](CN(C)Cc2ccccc2)[C@H](C)CN([C@H](C)CO)C(=O)c2cc(NC(=O)Nc3ccc(C(F)(F)F)cc3)ccc2O1,x,x,x,x,u,0
COc1ccc(NC(=O)c2sccc2SCc2cccc(C(F)(F)F)c2)cc1,-12,-3,12,8,80*,1
Cc1cccc2sc(N(CCCN(C)C)C(=O)CCc3ccccc3)nc12,5,3,-5,58*,-43,5

# Assay outcomes: PubChem BioAssay, Broad Institute
